In ChEMBL document CHEMBL3085772, “Synthesis, biological evaluation and molecular modeling study of 5-trifluoromethyl-Δ²-pyrazoline and isomeric 5/3-trifluoromethylpyrazole derivatives as anti-inflammatory agents” (2013):

Tests used:
Format in all cases: functional
Set-up in all cases: scale not given: the % may be the effect or the level left
[1] = tested on: Rattus norvegicus; test: Antiinflammatory activity in Wistar albino rat assessed as reduction in carrageenan-induced paw edema at 10 mg/kg, po administered 30 mins prior to carrageenan challenge measured after 3 hrs by plethysmometer
In short: (§1)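 Rats housed under standard light and temperature with free food and water; food withdrawn 12 h before and during testing; six rats per group, control given tween 80. Oral dosing 30 min before subplantar injection of 0.1 mL 1% w/v carrageenan in normal saline into left hind paw. Paw volume read by plethysmometer at baseline and 1, 2, 3, 4 h; %AI = (Vc−Vt)/Vc×100.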

[2] = tested on: Rattus norvegicus; test: Antiinflammatory activity in Wistar albino rat assessed as reduction in carrageenan-induced paw edema at 10 mg/kg, po administered 30 mins prior to carrageenan challenge measured after 1 hr by plethysmometer; in short: as §1
[3] = tested on: Rattus norvegicus; test: Antiinflammatory activity in Wistar albino rat assessed as reduction in carrageenan-induced paw edema at 10 mg/kg, po administered 30 mins prior to carrageenan challenge measured after 2 hrs by plethysmometer; in short: as §1
[4] = tested on: Rattus norvegicus; test: Antiinflammatory activity in Wistar albino rat assessed as reduction in carrageenan-induced paw edema at 10 mg/kg, po administered 30 mins prior to carrageenan challenge measured after 4 hrs by plethysmometer; in short: as §1
[5] = tested on: Rattus norvegicus; test: Antiinflammatory activity in Wistar albino rat assessed as reduction in carrageenan-induced paw edema at 50 mg/kg, po administered 30 mins prior to carrageenan challenge measured after 2 hrs by plethysmometer; in short: as §1
[6] = tested on: Rattus norvegicus; test: Antiinflammatory activity in Wistar albino rat assessed as reduction in carrageenan-induced paw edema at 50 mg/kg, po administered 30 mins prior to carrageenan challenge measured after 1 hr by plethysmometer; in short: as §1
[7] = tested on: Rattus norvegicus; test: Antiinflammatory activity in Wistar albino rat assessed as reduction in carrageenan-induced paw edema at 50 mg/kg, po administered 30 mins prior to carrageenan challenge measured after 3 hrs by plethysmometer; in short: as §1
[8] = tested on: Rattus norvegicus; test: Antiinflammatory activity in Wistar albino rat assessed as reduction in carrageenan-induced paw edema at 50 mg/kg, po administered 30 mins prior to carrageenan challenge measured after 4 hrs by plethysmometer; in short: as §1

SMILES	Activity [1] [%]	Activity [2] [%]	Activity [3] [%]	Activity [4] [%]	Activity [5] [%]	Activity [6] [%]	Activity [7] [%]	Activity [8] [%]
COc1ccc2c(c1)c(CC(=O)O)c(C)n2C(=O)c1ccc(Cl)cc1 [INDOMETHACIN]	78	69	75	74	–	–	–	–
Cc1cc(C)nc(N2N=C(c3ccc(F)cc3)C[C@@]2(O)C(F)(F)F)n1	–	–	–	–	51	49	54	38
Cc1ccc(C2=NN(c3nc(C)cc(C)n3)[C@](O)(C(F)(F)F)C2)cc1	–	–	–	–	35	32	54	50
Cc1cc(C)nc(-n2nc(-c3ccc(Cl)cc3)cc2C(F)(F)F)n1	–	–	–	–	54	35	58	53
COc1ccc(-c2cc(C(F)(F)F)nn2-c2nc(C)cc(C)n2)cc1	–	–	–	–	59	56	72	61
Cc1cc(C)nc(N2N=C(c3ccc(Cl)cc3)C[C@@]2(O)C(F)(F)F)n1	–	–	–	–	50	5.7	59	45
Cc1cc(C)nc(N2N=C(C(F)(F)F)C[C@@]2(O)C(F)(F)F)n1	–	–	–	–	44	42	49	23
Cc1cc(C)nc(-n2nc(-c3ccc(F)cc3)cc2C(F)(F)F)n1	–	–	–	–	38	26	55	49
Cc1cc(C)nc(-n2nc(C(F)(F)F)cc2C(F)(F)F)n1	–	–	–	–	46	34	57	44
Cc1cc(C)nc(-n2nc(-c3ccccc3)cc2C(F)(F)F)n1	–	–	–	–	20	4.3	59	56
Cc1cc(C)nc(-n2nc(C(F)(F)F)cc2-c2ccccc2)n1	–	–	–	–	43	33	62	51
Cc1cc(C)nc(-n2nc(C(F)(F)F)cc2-c2ccc(F)cc2)n1	–	–	–	–	59	29	67	58
Cc1ccc(-c2cc(C(F)(F)F)nn2-c2nc(C)cc(C)n2)cc1	–	–	–	–	55	48	69	53
Cc1cc(C)nc(-n2nc(C(F)(F)F)cc2-c2ccc(Cl)cc2)n1	–	–	–	–	64	55	76	63
Cc1cc(C)nc(-n2nc(-c3cccs3)cc2C(F)(F)F)n1	–	–	–	–	18	8.6	47	37
Cc1cc(C)nc(N2N=C(c3ccccc3)C[C@@]2(O)C(F)(F)F)n1	–	–	–	–	47	44	50	45
